Test results taken from ChEMBL document CHEMBL1136779 (J Med Chem, 2003).

T1: Carboxypeptidase G2 (Pseudomonas aeruginosa (strain ATCC 15692 / PAO1 / 1C / PRS 101 / LMG12228)) (UniProt Q9I056)
T1 sequence (whole entry): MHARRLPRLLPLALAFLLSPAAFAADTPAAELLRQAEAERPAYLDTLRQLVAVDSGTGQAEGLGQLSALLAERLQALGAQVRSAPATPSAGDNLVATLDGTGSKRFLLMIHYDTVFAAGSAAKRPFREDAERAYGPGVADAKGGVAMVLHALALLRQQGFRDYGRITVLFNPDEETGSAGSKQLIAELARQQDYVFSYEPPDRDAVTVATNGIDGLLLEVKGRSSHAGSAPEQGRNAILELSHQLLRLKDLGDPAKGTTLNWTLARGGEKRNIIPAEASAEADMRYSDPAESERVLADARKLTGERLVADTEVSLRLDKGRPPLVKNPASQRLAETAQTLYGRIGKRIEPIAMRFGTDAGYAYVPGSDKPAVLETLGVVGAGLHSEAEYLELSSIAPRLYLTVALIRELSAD


Experiments:
[1] = Half-life period (prodrug) was determined; type: ADME
In short: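 Aqueous stability: 100 µM compound in CPG2 assay buffer (100 mM Tris-HCl pH 7.3, 260 µM ZnCl₂). Remaining parent measured by isocratic reverse-phase HPLC (10 mM ammonium acetate pH 5.0/methanol, UV 250 or 265-275 nm) at several times. Half-life from one-phase exponential decay fit. Labile compounds instead followed by absorbance change over 3 min; t½ = 0.69/rate constant.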

WiDr [2] = assay: Cytotoxicity in WiDr cells expressing surface-tethered carboxypeptidase G2 (CPG2); type: functional, cell-based; settings: Homo sapiens
In short: (§1)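 WiDr cells stably expressing surface-tethered CPG2 (stCPG2(Q)3) or β-galactosidase control; 2 × 10⁶ cells seeded, confluent after 48 h. Compound in DMSO stock diluted in medium, re-added at similar concentration after 1 h, further 20 h exposure. Cells reseeded in quadruplicate at ~2 × 10³/well, grown until controls confluent; SRB stain, 590 nm. IC50 from log dose-response sigmoid fit.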

WiDr [3] = assay: Cytotoxicity in WiDr cells expressing beta-galactosidase control; type: functional, cell-based; settings: Homo sapiens; in short: as §1
[4] = Ratio of the half-life period of the prodrug and the drug was determined; type: ADME
[5] = molecular target: T1, Carboxypeptidase G2 (Pseudomonas aeruginosa (strain ATCC 15692 / PAO1 / 1C / PRS 101 / LMG12228)); assay: (§2) The kinetics of activation of the self-immolative prodrug by Carboxypeptidase G2 was measured
In short: (§3)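 CPG2 (50 mU) with prodrug 5-50 µM in 5 µM steps in CPG2 assay buffer (100 mM Tris-HCl pH 7.3, 260 µM ZnCl₂), 37 °C. Remaining prodrug quantified by HPLC at 0, 5, 10, 15 and 20 min; Km and kcat derived.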

[6] = molecular target: T1, Carboxypeptidase G2 (Pseudomonas aeruginosa (strain ATCC 15692 / PAO1 / 1C / PRS 101 / LMG12228)); assay: Ratio of kinetic constants Kcat and Km was determined against Carboxypeptidase G2; in short: as §3
WiDr [7] = assay: Compound was tested for cytotoxicity in WiDr cells engineered for stable expression of beta-galactosidase; type: functional, cell-based; settings: Homo sapiens; in short: as §1
WiDr [8] = assay: Compound was tested for cytotoxicity in WiDr cells engineered for stable expression of surface-tethered CPG2; type: functional, cell-based; settings: Homo sapiens; in short: as §1
[9] = compound: CN(C(=O)OCc1ccc(NC(=O)N[C@@H](CCC(=O)O)C(=O)O)cc1)c1ccc(N(CCCl)CCCl)cc1; assay: as §2; in short: as §3
[10] = compound: CN(C(=O)OCc1ccc(OC(=O)N[C@@H](CCC(=O)O)C(=O)O)cc1)c1ccc(N(CCCl)CCCl)cc1; assay: as §2; in short: as §3
[11] = compound: O=C(O)CC[C@H](NC(=O)Nc1ccc(CO)cc1)C(=O)O; assay: as §2; in short: as §3
[12] = compound: O=C(O)CC[C@H](NC(=O)Nc1ccc(COC(=O)Nc2ccc(N(CCCl)CCCl)cc2)cc1)C(=O)O; assay: as §2; in short: as §3
[13] = compound: O=C(O)CC[C@H](NC(=O)Nc1ccc(COC(=O)Nc2ccccc2N(CCCl)CCCl)cc1)C(=O)O; assay: as §2; in short: as §3
[14] = compound: O=C(O)CC[C@H](NC(=O)Oc1ccc(CO)cc1)C(=O)O; assay: as §2; in short: as §3
[15] = compound: O=C(O)CC[C@H](NC(=O)Oc1ccc(COC(=O)Nc2ccc(N(CCCl)CCCl)cc2)cc1)C(=O)O; assay: as §2; in short: as §3
[16] = compound: O=C(O)CC[C@H](NC(=O)Oc1ccc(COC(=O)Nc2ccccc2N(CCCl)CCCl)cc1)C(=O)O; assay: as §2; in short: as §3

Molecule | T1/2 [1] [min] | IC50 (WiDr [2]) [µM] | IC50 (WiDr [3]) [µM] | Ratio [4] | k cat [5] [s⁻¹] | other results
O=C(O)CC[C@H](NC(=O)Oc1ccc(COC(=O)Nc2ccc(N(CCBr)CCBr)cc2)cc1)C(=O)O | 0.9 | 2.6 | 99.7 | 0.4 | – | –
O=C(O)CC[C@H](NC(=O)Oc1ccc(COC(=O)Nc2ccc(N(CCCl)CCCl)cc2)cc1)C(=O)O | – | – | – | – | < 10 | –
CN(C(=O)OCc1ccc(NC(=O)N[C@@H](CCC(=O)O)C(=O)O)cc1)c1ccc(N(CCCl)CCCl)cc1 | 173.6 | 2.5 | 39.7 | 20.9 | 5.5 | k cat/Km [6]: 0.91
O=C(O)CC[C@H](NC(=O)Oc1ccc(COC(=O)Nc2ccccc2N(CCCl)CCCl)cc1)C(=O)O | 146.3 | 28.1 | 38.1 | 11.9 | 4.27 | k cat/Km [6]: 4.14
O=C(O)CC[C@H](NC(=O)Nc1ccc(CO)cc1)C(=O)O | – | – | – | – | 65.4 | k cat/Km [6]: 21.1
CN(C(=O)OCc1ccc(OC(=O)N[C@@H](CCC(=O)O)C(=O)O)cc1)c1ccc(N(CCBr)CCBr)cc1 | 2.7 | 3.6 | 27.2 | 1 | – | –
CS(=O)(=O)OCCN(CCCl)c1ccc(C(=O)N[C@@H](CCC(=O)O)C(=O)O)cc1 | 59 | – | – | 2.3 | – | IC50 (WiDr [7]): 3230 µM; IC50 (WiDr [8]): 100 µM
O=C(O)CC[C@H](NC(=O)Nc1ccc(COC(=O)Nc2ccccc2N(CCI)CCI)cc1)C(=O)O | 2.7 | 3 | 149 | – | – | –
O=C(O)CC[C@H](NC(=O)Nc1ccc(COC(=O)Nc2ccc(N(CCBr)CCBr)cc2)cc1)C(=O)O | 0.85 | 3.1 | 205 | 0.4 | – | –
O=C(O)CC[C@H](NC(=O)Nc1ccc(COC(=O)Nc2ccccc2N(CCBr)CCBr)cc1)C(=O)O | 3 | 4.7 | 118 | 3.5 | – | –
CN(C(=O)OCc1ccc(OC(=O)N[C@@H](CCC(=O)O)C(=O)O)cc1)c1ccc(N(CCCl)CCCl)cc1 | 173.6 | 1.7 | 19.6 | 20.6 | 4.32 | k cat/Km [6]: 1.78
O=C(O)CC[C@H](NC(=O)Oc1ccc(COC(=O)Nc2ccc(N(CCI)CCI)cc2)cc1)C(=O)O | 0.98 | 1.3 | 53.6 | 2 | – | –
CN(C(=O)OCc1ccc(NC(=O)N[C@@H](CCC(=O)O)C(=O)O)cc1)c1ccc(N(CCBr)CCBr)cc1 | 2.8 | 4.1 | – | 1 | – | –
CN(C(=O)OCc1ccc(OC(=O)N[C@@H](CCC(=O)O)C(=O)O)cc1)c1ccc(N(CCI)CCI)cc1 | 4.6 | 2.6 | 21.5 | 7.7 | – | –
O=C(O)CC[C@H](NC(=O)Oc1ccc(COC(=O)Nc2ccccc2N(CCBr)CCBr)cc1)C(=O)O | 3.74 | 95.2 | 183 | 3.5 | – | –
O=C(O)CC[C@H](NC(=O)Nc1ccc(COC(=O)Nc2ccccc2N(CCCl)CCCl)cc1)C(=O)O | 107.5 | 4.5 | 21.1 | 13.9 | 2.92 | k cat/Km [6]: 5.31
O=C(O)CC[C@H](NC(=O)Oc1ccc(COC(=O)Nc2ccccc2N(CCI)CCI)cc1)C(=O)O | 2.1 | 19 | 73.3 | – | – | –
O=C(O)CC[C@H](NC(=O)Nc1ccc(COC(=O)Nc2ccc(N(CCI)CCI)cc2)cc1)C(=O)O | 0.97 | 1.8 | 180 | 1.9 | – | –
CN(C(=O)OCc1ccc(NC(=O)N[C@@H](CCC(=O)O)C(=O)O)cc1)c1ccc(N(CCI)CCI)cc1 | 3.9 | 1.5 | – | 6.5 | – | –
CS(=O)(=O)OCCN(CCCl)c1ccccc1NC(=O)OCc1ccc(OC(=O)N[C@@H](CCC(=O)O)C(=O)O)cc1 | 10 | 28.5 | 148 | – | – | –
O=C(O)CC[C@H](NC(=O)Oc1ccc(CO)cc1)C(=O)O | – | – | – | – | 140 | k cat/Km [6]: 82.3
O=C(O)CC[C@H](NC(=O)Nc1ccc(COC(=O)Nc2ccc(N(CCCl)CCCl)cc2)cc1)C(=O)O | – | – | – | – | 10 | –
CS(=O)(=O)OCCN(CCOS(C)(=O)=O)c1ccccc1NC(=O)OCc1ccc(OC(=O)N[C@@H](CCC(=O)O)C(=O)O)cc1 | 10.8 | 40 | 208 | – | – | –
Carboxypeptidase G2 (Pseudomonas aeruginosa (strain ATCC 15692 / PAO1 / 1C / PRS 101 / LMG12228)), Q9I056 (protein) MHARRLPRLLPLALAFLLSPAAFAADTPAAELLRQAEAERPAYLDTLRQLVAVDSGTGQAEGLGQLSALLAERLQALGAQVRSAPATPSAGDNLVATLDGTGSKRFLLMIHYDTVFAAGSAAKRPFREDAERAYGPGVADAKGGVAMVLHALALLRQQGFRDYGRITVLFNPDEETGSAGSKQLIAELARQQDYVFSYEPPDRDAVTVATNGIDGLLLEVKGRSSHAGSAPEQGRNAILELSHQLLRLKDLGDPAKGTTLNWTLARGGEKRNIIPAEASAEADMRYSDPAESERVLADARKLTGERLVADTEVSLRLDKGRPPLVKNPASQRLAETAQTLYGRIGKRIEPIAMRFGTDAGYAYVPGSDKPAVLETLGVVGAGLHSEAEYLELSSIAPRLYLTVALIRELSAD | – | – | – | – | – | Km [9]: 6.05 µM; Km [10]: 2.43 µM; Km [11]: 3.1 µM; Km [12]: < 5 µM; Km [13]: 0.55 µM; Km [14]: 1.7 µM; Km [15]: < 5 µM; Km [16]: 1.02 µM
